Test [1] has as its target Ribosomal protein S6 kinase alpha-1 (Homo sapiens) (UniProt Q15418). The experiment in a line: Inhibition of RSK1 Protein Kinase Domain in human A-375 cells at 0.05 uM by KiNativ Profiling analysis relative to control. In kind it is cell-based.
Test [2] has as its target Serine/threonine-protein kinase Nek7 (Homo sapiens) (UniProt Q8TDX7). The experiment in a line: Inhibition of NEK7 Lys2 labeling site in human A-375 cells at 0.05 uM by KiNativ Profiling analysis relative to control. Format: cell-based.
For test [3], the target named is RAF proto-oncogene serine/threonine-protein kinase (Homo sapiens, UniProt P04049). The experiment in a line: Inhibition of RAF1 Lys2 labeling site in human A-375 cells at 0.5 uM by KiNativ Profiling analysis relative to control. Format: cell-based.
For test [4], the target named is T1, Phosphatidylinositol 5-phosphate 4-kinase type-2 alpha (Homo sapiens) (UniProt P48426).
T1 sequence (whole entry): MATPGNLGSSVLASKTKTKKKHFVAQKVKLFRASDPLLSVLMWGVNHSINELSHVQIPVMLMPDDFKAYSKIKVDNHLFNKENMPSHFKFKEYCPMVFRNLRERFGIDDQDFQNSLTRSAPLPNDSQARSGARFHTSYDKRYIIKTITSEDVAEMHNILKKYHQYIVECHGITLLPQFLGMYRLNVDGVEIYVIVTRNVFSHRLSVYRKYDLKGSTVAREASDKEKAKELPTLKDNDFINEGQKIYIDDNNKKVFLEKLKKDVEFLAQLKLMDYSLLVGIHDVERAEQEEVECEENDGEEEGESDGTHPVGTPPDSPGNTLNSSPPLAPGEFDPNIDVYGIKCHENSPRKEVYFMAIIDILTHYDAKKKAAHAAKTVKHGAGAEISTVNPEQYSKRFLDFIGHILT
As to the kind of experiment: Inhibition of PIP4K2A ATP labeling site in human A-375 cells at 0.5 uM by KiNativ Profiling analysis relative to control. In kind it is cell-based.

For test [5], the target named is Tyrosine-protein kinase Fer (Homo sapiens, UniProt P16591). The experiment in a line: Inhibition of FER Lys1 labeling site harbouring DKTSVAVKTCKEDLPQELK in human A-375 cells at 0.5 uM by KiNativ Profiling analysis relative to control. In kind it is cell-based.
Test [6] addresses T2, Ephrin type-B receptor 4 (Homo sapiens) (UniProt P54760).
T2 sequence (whole entry): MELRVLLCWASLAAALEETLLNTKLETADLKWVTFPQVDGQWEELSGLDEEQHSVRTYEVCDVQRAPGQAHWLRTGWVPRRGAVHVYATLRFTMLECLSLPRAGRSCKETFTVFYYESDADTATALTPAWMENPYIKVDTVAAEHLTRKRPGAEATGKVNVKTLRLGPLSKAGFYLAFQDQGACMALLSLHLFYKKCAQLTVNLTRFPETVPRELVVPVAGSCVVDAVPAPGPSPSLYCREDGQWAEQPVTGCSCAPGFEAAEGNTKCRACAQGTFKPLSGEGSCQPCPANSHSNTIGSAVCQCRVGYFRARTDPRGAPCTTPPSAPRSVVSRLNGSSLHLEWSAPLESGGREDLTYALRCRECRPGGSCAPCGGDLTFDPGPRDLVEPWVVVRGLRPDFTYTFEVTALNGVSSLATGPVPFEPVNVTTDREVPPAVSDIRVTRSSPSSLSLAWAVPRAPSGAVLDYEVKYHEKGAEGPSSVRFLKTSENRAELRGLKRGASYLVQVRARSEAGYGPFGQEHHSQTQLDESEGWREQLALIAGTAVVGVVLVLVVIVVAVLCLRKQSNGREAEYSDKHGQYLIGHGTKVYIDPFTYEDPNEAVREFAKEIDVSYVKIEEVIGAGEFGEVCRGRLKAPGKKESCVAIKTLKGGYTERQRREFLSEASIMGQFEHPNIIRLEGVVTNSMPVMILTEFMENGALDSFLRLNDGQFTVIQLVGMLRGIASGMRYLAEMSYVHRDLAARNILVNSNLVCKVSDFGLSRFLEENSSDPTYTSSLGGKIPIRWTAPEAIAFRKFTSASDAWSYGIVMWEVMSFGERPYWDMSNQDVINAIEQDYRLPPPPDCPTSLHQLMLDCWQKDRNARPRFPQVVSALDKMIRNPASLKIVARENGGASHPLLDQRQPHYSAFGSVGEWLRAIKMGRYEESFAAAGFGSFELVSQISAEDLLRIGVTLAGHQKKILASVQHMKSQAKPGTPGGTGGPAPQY
The experiment in a line: Inhibition of EphB4 ACT labeling site in human A-375 cells at 0.5 uM by KiNativ Profiling analysis relative to control. In kind it is cell-based. An outline of the steps: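 Live A375 melanoma cells were treated with compound at 0.5 or 5 μM, then lysed. Lysates were labeled with a lysine-reactive ATP or ADP-biotin probe. The read-out was protection of each kinase probe-labeling site from labeling, relative to control.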

In test [7] the target is Serine/threonine-protein kinase MARK2 (Homo sapiens) (UniProt Q7KZI7). As to the kind of experiment: Inhibition of MARK2 Lys2 labeling site harbouring FIVHRDLKAENLLLDADMNIK in human A-375 cells at 0.05 uM by KiNativ Profiling analysis relative to control. In kind it is cell-based.
Test [8] has as its target Protein kinase C beta type (Homo sapiens) (UniProt P05771). The experiment in a line: Inhibition of PKCb Lys2 labeling site in human A-375 cells at 0.5 uM by KiNativ Profiling analysis relative to control. In kind it is cell-based.
In test [9] the target is Serine/threonine-protein kinase/endoribonuclease IRE1 (Homo sapiens) (UniProt O75460). The experiment in a line: Inhibition of IRE1 Lys2 labeling site in human A-375 cells at 0.5 uM by KiNativ Profiling analysis relative to control. Format: cell-based.
Test [10] has as its target Serine/threonine-protein kinase 26 (Homo sapiens) (UniProt Q9P289). As to the kind of experiment: Inhibition of MST4 ACT labeling site in human A-375 cells at 5 uM by KiNativ Profiling analysis relative to control. Format: cell-based.
For test [11], the target named is T3, Mitogen-activated protein kinase kinase kinase 7 (Homo sapiens) (UniProt O43318).
T3 sequence (whole entry): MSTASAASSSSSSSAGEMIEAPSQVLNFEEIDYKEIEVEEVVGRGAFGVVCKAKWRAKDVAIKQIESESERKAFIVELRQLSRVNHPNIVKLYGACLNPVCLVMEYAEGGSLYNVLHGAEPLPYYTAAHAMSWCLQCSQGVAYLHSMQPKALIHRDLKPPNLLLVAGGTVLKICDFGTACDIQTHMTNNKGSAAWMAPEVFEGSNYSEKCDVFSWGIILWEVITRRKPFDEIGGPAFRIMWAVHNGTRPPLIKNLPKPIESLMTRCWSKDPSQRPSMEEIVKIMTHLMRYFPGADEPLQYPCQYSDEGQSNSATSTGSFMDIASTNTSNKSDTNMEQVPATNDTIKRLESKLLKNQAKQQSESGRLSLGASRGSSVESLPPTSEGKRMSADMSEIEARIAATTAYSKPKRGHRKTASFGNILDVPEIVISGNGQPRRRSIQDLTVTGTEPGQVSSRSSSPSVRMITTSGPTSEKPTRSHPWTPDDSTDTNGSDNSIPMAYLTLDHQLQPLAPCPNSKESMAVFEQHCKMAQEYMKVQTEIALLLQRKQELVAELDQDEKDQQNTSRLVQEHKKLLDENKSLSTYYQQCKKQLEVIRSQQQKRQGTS
As to the kind of experiment: Inhibition of TAK1 Lys2 labeling site in human Huh-7 cell lysate at 1 uM by KiNativ Profiling analysis relative to control. In kind it is subcellular.

Experimental findings from ChEMBL document CHEMBL5696442, “Discovery of type II inhibitors of TGFβ-activated kinase 1 (TAK1) and mitogen-activated protein kinase kinase kinase kinase 2 (MAP4K2)” (J Med Chem, 2015) are described below.

One may read the inhibition as the relative decrease from the control value, in per cent.

Chain of Ribosomal protein S6 kinase alpha-1 (Homo sapiens) (Q15418 whole entry, the tested form may be a part): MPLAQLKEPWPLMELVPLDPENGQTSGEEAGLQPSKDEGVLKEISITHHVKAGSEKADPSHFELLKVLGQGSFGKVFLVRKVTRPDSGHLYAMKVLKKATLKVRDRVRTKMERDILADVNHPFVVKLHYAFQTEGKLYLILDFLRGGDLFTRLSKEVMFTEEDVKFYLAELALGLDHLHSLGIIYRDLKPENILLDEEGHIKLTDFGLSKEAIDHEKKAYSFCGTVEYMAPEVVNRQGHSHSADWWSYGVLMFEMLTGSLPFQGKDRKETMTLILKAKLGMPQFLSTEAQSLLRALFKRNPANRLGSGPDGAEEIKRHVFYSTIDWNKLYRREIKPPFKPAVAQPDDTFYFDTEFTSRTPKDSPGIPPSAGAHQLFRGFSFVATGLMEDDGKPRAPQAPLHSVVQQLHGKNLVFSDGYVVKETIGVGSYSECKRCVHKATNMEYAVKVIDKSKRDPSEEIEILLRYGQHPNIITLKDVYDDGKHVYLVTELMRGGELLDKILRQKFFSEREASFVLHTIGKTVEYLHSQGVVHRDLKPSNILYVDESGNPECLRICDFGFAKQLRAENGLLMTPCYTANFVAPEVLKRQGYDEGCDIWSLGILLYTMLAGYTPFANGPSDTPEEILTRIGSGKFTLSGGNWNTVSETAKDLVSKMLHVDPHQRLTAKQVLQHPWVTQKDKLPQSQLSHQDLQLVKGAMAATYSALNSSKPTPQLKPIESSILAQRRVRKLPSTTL
Chain of Serine/threonine-protein kinase MARK2 (Homo sapiens) (Q7KZI7 whole entry): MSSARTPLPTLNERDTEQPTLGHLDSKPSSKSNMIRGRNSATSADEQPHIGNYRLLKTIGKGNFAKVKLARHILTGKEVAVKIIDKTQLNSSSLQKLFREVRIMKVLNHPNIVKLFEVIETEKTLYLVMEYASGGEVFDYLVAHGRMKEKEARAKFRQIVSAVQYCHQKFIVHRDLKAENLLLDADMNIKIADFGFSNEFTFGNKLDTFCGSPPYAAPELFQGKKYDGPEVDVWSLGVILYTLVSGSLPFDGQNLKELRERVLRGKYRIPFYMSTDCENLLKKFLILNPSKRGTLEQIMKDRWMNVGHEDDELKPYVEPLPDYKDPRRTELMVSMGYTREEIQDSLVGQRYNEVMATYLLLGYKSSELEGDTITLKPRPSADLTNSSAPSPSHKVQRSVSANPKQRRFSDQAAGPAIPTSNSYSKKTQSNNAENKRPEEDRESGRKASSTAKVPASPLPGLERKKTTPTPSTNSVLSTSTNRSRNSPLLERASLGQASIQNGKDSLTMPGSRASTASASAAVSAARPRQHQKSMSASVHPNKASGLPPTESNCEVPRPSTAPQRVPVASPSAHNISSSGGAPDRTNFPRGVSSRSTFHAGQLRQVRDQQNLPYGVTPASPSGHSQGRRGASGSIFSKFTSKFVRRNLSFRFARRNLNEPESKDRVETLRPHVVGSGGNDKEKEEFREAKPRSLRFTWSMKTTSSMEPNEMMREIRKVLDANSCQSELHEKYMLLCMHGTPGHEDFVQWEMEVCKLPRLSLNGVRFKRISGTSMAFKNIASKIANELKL
Chain of Serine/threonine-protein kinase/endoribonuclease IRE1 (Homo sapiens) (O75460 19-977 limits assumed): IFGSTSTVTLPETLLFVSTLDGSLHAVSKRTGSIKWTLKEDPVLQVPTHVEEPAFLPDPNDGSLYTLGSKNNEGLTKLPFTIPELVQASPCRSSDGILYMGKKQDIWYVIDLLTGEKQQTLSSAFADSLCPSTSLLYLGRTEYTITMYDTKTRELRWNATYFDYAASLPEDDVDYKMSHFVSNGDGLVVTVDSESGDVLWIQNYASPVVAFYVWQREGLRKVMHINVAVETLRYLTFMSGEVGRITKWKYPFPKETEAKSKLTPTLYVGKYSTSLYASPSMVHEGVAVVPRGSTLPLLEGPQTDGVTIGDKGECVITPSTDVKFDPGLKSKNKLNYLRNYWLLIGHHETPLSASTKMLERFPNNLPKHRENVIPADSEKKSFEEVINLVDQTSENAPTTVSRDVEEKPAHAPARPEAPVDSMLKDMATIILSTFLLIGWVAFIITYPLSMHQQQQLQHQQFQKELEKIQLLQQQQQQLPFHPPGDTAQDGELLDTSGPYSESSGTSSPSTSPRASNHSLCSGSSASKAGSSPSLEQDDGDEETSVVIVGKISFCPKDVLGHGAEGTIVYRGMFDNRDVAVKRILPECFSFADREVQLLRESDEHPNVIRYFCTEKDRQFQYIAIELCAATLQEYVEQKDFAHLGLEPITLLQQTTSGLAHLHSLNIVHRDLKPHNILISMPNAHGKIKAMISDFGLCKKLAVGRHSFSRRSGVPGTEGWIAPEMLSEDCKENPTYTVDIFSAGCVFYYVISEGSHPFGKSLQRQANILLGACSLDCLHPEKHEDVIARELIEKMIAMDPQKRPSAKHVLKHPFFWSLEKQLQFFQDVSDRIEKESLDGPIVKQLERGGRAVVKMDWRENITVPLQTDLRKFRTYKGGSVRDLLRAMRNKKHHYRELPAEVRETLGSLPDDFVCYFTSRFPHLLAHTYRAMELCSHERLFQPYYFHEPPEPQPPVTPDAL
Chain of RAF proto-oncogene serine/threonine-protein kinase (P04049 whole entry): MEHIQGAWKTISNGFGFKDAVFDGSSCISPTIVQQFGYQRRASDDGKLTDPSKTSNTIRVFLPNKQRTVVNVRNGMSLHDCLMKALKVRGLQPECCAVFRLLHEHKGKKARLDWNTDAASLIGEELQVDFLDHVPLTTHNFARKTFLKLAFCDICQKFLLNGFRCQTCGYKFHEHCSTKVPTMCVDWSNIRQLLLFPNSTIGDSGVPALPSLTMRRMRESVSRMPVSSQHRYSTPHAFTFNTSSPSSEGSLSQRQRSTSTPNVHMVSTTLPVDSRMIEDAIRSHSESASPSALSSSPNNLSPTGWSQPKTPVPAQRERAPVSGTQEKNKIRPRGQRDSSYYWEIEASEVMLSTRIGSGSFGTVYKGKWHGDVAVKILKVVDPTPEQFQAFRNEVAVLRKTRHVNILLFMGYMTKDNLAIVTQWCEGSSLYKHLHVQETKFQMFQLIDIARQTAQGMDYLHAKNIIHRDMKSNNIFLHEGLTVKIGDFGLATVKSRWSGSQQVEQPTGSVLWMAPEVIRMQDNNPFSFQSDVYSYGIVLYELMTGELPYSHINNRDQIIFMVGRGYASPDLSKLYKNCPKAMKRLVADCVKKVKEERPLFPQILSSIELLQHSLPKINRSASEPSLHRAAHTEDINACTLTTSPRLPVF
Chain of Protein kinase C beta type (Homo sapiens) (P05771 2-671 limits assumed): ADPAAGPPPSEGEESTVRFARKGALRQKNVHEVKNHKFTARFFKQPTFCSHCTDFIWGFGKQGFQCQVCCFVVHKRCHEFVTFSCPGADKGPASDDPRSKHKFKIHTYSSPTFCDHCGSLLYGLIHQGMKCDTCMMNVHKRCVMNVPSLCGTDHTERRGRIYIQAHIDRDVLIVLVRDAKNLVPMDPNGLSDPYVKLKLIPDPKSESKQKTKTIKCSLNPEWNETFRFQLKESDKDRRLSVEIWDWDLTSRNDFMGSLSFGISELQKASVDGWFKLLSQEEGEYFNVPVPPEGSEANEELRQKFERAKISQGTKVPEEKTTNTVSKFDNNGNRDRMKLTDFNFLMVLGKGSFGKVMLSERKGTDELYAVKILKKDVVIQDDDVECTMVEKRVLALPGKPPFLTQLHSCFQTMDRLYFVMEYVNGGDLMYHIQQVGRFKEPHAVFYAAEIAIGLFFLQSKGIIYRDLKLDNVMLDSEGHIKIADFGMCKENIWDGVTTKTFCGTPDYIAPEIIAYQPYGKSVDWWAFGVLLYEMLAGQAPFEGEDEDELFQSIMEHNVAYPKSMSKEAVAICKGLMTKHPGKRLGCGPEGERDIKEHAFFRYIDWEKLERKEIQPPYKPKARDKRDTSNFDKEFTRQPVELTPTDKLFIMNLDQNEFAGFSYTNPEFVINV
Chain of Serine/threonine-protein kinase Nek7 (Homo sapiens) (Q8TDX7 whole entry, looked up): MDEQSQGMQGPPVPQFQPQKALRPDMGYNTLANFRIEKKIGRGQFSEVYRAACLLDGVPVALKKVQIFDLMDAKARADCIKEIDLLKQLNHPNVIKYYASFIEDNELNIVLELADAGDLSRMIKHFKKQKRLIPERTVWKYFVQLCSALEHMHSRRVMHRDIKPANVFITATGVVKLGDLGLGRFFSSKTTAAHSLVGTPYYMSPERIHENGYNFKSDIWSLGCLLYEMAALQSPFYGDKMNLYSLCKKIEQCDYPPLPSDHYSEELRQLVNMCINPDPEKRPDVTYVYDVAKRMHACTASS
Chain of Serine/threonine-protein kinase 26 (Homo sapiens) (Q9P289 2-416 limits assumed): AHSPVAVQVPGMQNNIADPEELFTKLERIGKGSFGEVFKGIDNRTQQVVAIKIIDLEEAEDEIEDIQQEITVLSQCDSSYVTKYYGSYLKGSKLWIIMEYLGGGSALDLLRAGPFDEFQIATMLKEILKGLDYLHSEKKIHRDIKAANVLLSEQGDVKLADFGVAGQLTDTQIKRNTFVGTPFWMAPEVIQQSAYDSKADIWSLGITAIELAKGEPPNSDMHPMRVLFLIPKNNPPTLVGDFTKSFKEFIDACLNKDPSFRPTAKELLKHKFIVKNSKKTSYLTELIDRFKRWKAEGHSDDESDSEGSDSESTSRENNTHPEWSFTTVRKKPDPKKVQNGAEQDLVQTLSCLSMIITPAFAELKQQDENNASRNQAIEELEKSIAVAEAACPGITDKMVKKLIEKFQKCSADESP

Consider `CCN1CCN(Cc2ccc(NC(=O)c3ccc(C)c(/C=C/c4cnc5[nH]ccc5c4OC)c3)cc2C(F)(F)F)CC1`, for which the inhibition in [1] was 1.4%; in test [2], 5.8%; in [3], 82.6%; in test [4] it was -5.5%; in test [5], 30%; in [6], 78.1%. In addition, the inhibition in [7] was 14.2%; in test [8] it was 48.2%; in test [9] it was -9.6%; in test [10] it was 13.7%.
As for `CNc1cc(Oc2cc(C(=O)Nc3cc(-n4cnc(C)c4)cc(C(F)(F)F)c3)ccc2C)ncn1`, in test [11], the inhibition was determined as 29.3%.
As to `CCN1CCN(Cc2ccc(NC(=O)c3ccc(C)c(Oc4ccnc5[nH]ccc45)c3)cc2C(F)(F)F)CC1`, the inhibition in [1] is -4.7%; in test [2], 10.6%; in test [3] it was 79.2%; in test [4], -0.4%; in test [5] it was 87%; in [6], 39.2%. For the same compound, the inhibition in test [7] amounted to 11.3%; in test [8], 65%; in test [9], 4.5%; in test [10] it was 35.1%.
On to `CNc1cc(Oc2cc(C(=O)Nc3cc(N4CCN(C)CC4)cc(C(F)(F)F)c3)ccc2C)ncn1`, for which the inhibition in [11] turned out to be 7%.
